Activity calls are given as the source filed them. The rule behind the calls is not given here.
Key:
[1] = target: T1, High affinity 3',5'-cyclic-AMP phosphodiesterase 7A (Homo sapiens, UniProt Q13946); experiment: Inhibition of human recombinant PDE7A1 assessed as inhibition of [3H]cAMP hydrolysis at 3 uM by scintillation proximity assay
Outline: (§1)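 Recombinant human PDE3A or PDE7A1 was tested at a single 3 µM level in the scintillation proximity assay, with [³H]cAMP as substrate and cAMP-to-AMP hydrolysis as read-out. Results are expressed as % inhibition.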

[2] = target: cAMP and cAMP-inhibited cGMP 3',5'-cyclic phosphodiesterase 10A (Homo sapiens, UniProt Q9Y233); experiment: Inhibition of human recombinant PDE10A assessed as inhibition of [3H]cAMP hydrolysis by scintillation proximity assay
Sequence of cAMP and cAMP-inhibited cGMP 3',5'-cyclic phosphodiesterase 10A (Q9Y233 whole entry): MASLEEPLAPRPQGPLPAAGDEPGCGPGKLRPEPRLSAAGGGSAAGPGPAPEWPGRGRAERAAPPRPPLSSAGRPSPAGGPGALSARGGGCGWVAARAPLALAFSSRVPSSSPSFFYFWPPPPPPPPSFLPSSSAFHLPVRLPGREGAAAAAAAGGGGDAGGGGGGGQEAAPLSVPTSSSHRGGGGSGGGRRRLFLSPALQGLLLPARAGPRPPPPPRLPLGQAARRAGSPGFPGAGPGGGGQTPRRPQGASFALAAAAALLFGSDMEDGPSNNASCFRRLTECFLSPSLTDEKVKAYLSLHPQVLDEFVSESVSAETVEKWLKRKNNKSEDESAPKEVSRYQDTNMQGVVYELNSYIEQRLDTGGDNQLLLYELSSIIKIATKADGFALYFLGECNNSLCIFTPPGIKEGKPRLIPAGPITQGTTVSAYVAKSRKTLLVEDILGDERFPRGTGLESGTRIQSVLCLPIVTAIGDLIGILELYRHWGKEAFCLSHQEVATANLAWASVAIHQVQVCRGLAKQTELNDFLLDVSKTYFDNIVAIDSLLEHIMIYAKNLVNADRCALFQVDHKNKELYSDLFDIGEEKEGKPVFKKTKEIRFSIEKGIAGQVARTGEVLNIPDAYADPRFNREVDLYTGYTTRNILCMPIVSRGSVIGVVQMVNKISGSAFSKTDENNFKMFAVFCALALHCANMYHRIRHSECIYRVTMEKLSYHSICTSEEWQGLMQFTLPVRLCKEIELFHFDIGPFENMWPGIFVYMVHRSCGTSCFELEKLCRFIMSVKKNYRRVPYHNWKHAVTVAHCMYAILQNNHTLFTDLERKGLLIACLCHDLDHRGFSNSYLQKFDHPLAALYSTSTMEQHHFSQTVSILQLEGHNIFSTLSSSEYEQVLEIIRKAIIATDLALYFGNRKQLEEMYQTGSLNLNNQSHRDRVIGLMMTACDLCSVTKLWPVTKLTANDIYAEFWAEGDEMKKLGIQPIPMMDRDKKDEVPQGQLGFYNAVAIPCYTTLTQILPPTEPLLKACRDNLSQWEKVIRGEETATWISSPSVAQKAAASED
Outline: (§2)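 Scintillation proximity assay on recombinant human PDEs 1–11, with [³H]cAMP as substrate and hydrolysis of cAMP to AMP as read-out. Ki values are means of two experiments.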

[3] = target: T2, cGMP-inhibited 3',5'-cyclic phosphodiesterase 3A (Homo sapiens, UniProt Q14432); experiment: Inhibition of human recombinant PDE3A assessed as inhibition of [3H]cAMP hydrolysis at 3 uM by scintillation proximity assay; outline: as §1
[4] = target: T2, cGMP-inhibited 3',5'-cyclic phosphodiesterase 3A; experiment: Inhibition of human recombinant PDE3A assessed as inhibition of [3H]cAMP hydrolysis by scintillation proximity assay; outline: as §2
[5] = target: T1, High affinity 3',5'-cyclic-AMP phosphodiesterase 7A; experiment: Inhibition of human recombinant PDE7A1 assessed as inhibition of [3H]cAMP hydrolysis by scintillation proximity assay; outline: as §2
[6] = target: High affinity cGMP-specific 3',5'-cyclic phosphodiesterase 9A (Homo sapiens, UniProt O76083); experiment: Inhibition of human recombinant PDE9 assessed as inhibition of [3H]cAMP hydrolysis by scintillation proximity assay; outline: as §2
Sequence of High affinity cGMP-specific 3',5'-cyclic phosphodiesterase 9A (O76083 whole entry): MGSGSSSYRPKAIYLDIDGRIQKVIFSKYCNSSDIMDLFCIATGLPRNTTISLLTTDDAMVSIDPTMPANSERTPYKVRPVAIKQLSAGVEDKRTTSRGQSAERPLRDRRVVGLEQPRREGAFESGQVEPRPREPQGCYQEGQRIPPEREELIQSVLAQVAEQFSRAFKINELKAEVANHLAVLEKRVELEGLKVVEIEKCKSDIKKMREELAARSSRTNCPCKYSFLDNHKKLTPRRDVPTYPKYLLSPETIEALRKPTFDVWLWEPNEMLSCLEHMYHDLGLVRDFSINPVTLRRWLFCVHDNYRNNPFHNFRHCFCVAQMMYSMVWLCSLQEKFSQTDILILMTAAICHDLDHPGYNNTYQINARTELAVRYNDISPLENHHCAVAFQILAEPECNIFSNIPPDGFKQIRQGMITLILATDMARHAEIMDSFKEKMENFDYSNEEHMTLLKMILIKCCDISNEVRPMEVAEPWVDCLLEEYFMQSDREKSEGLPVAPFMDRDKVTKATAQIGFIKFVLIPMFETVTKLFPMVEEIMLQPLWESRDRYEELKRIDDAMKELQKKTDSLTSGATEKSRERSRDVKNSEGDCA

[7] = Dissociation constant, pKa of the compound; type: physicochemical
Phosphodiesterase 6 = experiment: Inhibition of human recombinant PDE6 assessed as inhibition of [3H]cAMP hydrolysis by scintillation proximity assay; type: protein assay; outline: as §2
[8] = target: cGMP-dependent 3',5'-cyclic phosphodiesterase (Homo sapiens, UniProt O00408); experiment: Inhibition of human recombinant PDE2 assessed as inhibition of [3H]cAMP hydrolysis by scintillation proximity assay; outline: as §2
Sequence of cGMP-dependent 3',5'-cyclic phosphodiesterase (O00408 whole entry): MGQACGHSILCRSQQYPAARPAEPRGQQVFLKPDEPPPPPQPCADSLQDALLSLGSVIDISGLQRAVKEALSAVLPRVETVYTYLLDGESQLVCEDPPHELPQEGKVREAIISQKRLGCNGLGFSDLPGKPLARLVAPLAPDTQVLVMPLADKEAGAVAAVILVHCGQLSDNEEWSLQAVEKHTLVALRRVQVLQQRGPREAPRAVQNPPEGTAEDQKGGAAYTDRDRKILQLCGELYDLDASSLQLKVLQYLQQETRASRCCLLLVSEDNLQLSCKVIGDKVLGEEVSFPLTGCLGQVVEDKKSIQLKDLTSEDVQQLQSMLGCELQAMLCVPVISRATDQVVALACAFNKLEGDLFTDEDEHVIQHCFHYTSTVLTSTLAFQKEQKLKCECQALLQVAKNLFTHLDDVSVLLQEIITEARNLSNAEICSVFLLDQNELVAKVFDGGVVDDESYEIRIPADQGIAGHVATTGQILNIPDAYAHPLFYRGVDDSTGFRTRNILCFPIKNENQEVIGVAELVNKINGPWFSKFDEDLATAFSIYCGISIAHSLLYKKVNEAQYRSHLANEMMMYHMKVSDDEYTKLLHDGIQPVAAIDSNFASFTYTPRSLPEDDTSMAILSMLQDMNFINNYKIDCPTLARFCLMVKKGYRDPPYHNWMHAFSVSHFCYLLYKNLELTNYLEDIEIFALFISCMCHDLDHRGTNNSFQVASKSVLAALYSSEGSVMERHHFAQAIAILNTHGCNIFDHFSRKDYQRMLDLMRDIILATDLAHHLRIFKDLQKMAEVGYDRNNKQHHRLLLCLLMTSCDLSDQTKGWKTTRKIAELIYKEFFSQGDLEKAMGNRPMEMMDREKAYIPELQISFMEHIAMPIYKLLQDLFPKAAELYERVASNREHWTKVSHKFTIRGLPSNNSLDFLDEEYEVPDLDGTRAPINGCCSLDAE

[9] = Drug uptake in CD rat brain at 30 mg/kg, po after 1 hr; type: ADME, organism-based; set-up: dose 30 mg/kg, route oral
[10] = target: cGMP-specific 3',5'-cyclic phosphodiesterase (Homo sapiens, UniProt O76074); experiment: Inhibition of human recombinant PDE5 assessed as inhibition of [3H]cAMP hydrolysis by scintillation proximity assay; outline: as §2
Phosphodiesterase 8 = Phosphodiesterase 8 (Homo sapiens, UniProt O95263+O60658); experiment: Inhibition of human recombinant PDE8 assessed as inhibition of [3H]cAMP hydrolysis by scintillation proximity assay; type: protein assay; outline: as §2
hERG (KCNH2) = hERG (KCNH2) (Homo sapiens, UniProt Q12809); experiment: Inhibition of human ERG at 10 uM
Sequence of hERG (KCNH2) (Q12809 whole entry): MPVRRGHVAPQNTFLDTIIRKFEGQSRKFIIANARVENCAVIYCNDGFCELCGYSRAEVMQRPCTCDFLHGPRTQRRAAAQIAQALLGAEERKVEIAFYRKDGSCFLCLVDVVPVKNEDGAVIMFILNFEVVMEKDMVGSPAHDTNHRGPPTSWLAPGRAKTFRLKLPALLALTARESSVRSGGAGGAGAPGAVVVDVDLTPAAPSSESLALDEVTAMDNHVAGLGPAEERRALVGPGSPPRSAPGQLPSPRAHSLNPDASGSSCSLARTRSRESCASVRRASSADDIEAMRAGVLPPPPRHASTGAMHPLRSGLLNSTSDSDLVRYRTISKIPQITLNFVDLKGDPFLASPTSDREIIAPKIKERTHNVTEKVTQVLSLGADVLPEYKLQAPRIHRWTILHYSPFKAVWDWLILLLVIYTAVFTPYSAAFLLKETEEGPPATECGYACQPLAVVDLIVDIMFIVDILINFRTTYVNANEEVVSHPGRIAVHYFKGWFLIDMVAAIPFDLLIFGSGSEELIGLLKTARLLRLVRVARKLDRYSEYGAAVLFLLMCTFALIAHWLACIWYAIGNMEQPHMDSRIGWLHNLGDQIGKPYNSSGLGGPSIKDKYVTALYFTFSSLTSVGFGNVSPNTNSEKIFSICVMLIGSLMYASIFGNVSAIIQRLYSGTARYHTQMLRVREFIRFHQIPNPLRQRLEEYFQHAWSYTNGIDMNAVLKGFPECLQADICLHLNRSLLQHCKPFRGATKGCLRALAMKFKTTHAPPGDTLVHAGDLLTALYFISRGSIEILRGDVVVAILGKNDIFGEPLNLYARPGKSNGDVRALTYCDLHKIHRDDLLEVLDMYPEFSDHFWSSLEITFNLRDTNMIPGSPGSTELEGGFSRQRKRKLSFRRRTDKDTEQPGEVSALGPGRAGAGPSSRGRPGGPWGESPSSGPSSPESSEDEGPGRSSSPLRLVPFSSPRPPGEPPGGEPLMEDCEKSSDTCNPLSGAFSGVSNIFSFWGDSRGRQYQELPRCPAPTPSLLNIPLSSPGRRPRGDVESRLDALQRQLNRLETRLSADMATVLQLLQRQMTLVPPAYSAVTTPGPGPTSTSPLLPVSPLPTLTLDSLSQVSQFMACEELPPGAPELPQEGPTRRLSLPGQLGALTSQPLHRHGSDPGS
Outline: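 hERG inhibition was measured on the IonWorks platform at 10 µM.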

Phosphodiesterase 1 = Phosphodiesterase 1 (Homo sapiens, UniProt P54750+Q01064+Q14123); experiment: Inhibition of human recombinant PDE1 assessed as inhibition of [3H]cAMP hydrolysis by scintillation proximity assay; type: protein assay; outline: as §2
[11] = target: Dual 3',5'-cyclic-AMP and -GMP phosphodiesterase 11A (Homo sapiens, UniProt Q9HCR9); experiment: Inhibition of human recombinant PDE11 assessed as inhibition of [3H]cAMP hydrolysis by scintillation proximity assay; outline: as §2
Rattus norvegicus [12] = experiment: Antipsychotic activity in CD rat assessed as inhibition of MK801-induced hyperactivity at 30 mg/kg, po; type: functional, organism-based; set-up: dose 30 mg/kg
Outline: (§3)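 Male CD rats were habituated to locomotor activity chambers 24 h before testing. On test day, MK-801 (0.3 mg/kg, sc) was co-administered with the PDE10 inhibitor (po) and the rats were placed in the apparatus. Inhibition is the activity of the inhibitor+MK-801 group as a percent of the vehicle+MK-801 group.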

Phosphodiesterase 4 = Phosphodiesterase 4 (Homo sapiens, UniProt P27815+Q08499+Q07343+Q08493); experiment: Inhibition of human recombinant PDE4 assessed as inhibition of [3H]cAMP hydrolysis by scintillation proximity assay; type: protein assay; outline: as §2
[13] = Solubility of the compound in 2% DMSO at pH 7.4; type: physicochemical
[14] = Clearance in monkey hepatocytes assessed per 10^6 cells; type: ADME, cell-based, Macaca mulatta, Hepatocyte; settings: rhesus monkey, read-out: CLH
[15] = Clearance in human hepatocytes assessed per 10^6 cells; type: ADME, cell-based, Hepatocyte; settings: read-out: CLH
[16] = Clearance in rat hepatocytes assessed per 10^6 cells; type: ADME, cell-based, Hepatocyte; settings: read-out: CLH
[17] = Toxicity in Cebus monkey assessed as extrapyramidal symptoms at 3 to 6 mg/kg, po; type: organism-based; set-up: dose 3-6 mg/kg, route oral; settings: in vivo
[18] = Toxicity in Cebus monkey assessed as akathisia at 3 to 6 mg/kg, po; type: organism-based; set-up: dose 3-6 mg/kg, route oral; settings: in vivo
Rattus norvegicus [19] = experiment: Antipsychotic activity in CD rat assessed as inhibition of MK801-induced hyperactivity at 3 mg/kg, po; type: functional, organism-based; set-up: dose 3 mg/kg; outline: as §3
[20] = Efflux ratio in human Caco2 cells; type: ADME, cell-based; settings: Caco-2

T1 sequence (Q13946 whole entry): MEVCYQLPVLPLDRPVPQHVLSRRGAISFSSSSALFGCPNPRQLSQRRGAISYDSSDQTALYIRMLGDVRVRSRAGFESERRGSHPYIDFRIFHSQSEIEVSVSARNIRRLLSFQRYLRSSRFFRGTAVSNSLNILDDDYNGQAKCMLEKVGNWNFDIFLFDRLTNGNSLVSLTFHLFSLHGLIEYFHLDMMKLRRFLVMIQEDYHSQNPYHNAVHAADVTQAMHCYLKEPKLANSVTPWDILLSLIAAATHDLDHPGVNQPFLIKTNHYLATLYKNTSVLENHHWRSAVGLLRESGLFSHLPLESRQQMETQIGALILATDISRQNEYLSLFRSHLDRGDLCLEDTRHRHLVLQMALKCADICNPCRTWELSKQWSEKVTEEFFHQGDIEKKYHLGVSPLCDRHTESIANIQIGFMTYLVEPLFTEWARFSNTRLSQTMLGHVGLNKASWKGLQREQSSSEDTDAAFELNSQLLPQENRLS

SMILES	Ki [2]	Ki [4]	Ki [5]	hepatocyte CLint [14]	hepatocyte CLint [15]	hepatocyte CLint [16]	further results
COc1cc2c(cc1OC)-c1c(-c3cncnc3)ncn1CC2	40 nM	–	–	–	–	–	inhibition [1]: 13%; inhibition [3]: 14%
COc1cc2c(cc1OC)-c1c(-c3cnc(C(=O)N4CCOCC4)s3)ncn1CC2	10 nM	99 nM	613 nM	–	–	–	–
COc1cc2c(cc1OC)-c1c(-c3cncs3)ncn1CC2	–	555 nM	3700 nM	–	–	–	Ki [6]: > 2000 nM; pKa [7]: 4.3; Ki (Phosphodiesterase 6): > 2000 nM; Ki [8]: > 2000 nM; concentration at 1 h [9]: 350 ng/g; Ki [10]: > 2000 nM; Ki (Phosphodiesterase 8): > 2000 nM; inhibition at 10 µM (hERG (KCNH2)): 26%; Ki (Phosphodiesterase 1): > 2000 nM; Ki [11]: > 2000 nM; Activity (Rattus norvegicus [12]): Active; Ki (Phosphodiesterase 4): > 2000 nM; solubility [13]: > 200 µM
COc1cc2c(cc1OC)-c1c(-c3ccccn3)ncn1CC2	240 nM	–	–	–	–	–	–
COc1cc2c(cc1OC)-c1c(-c3ccc(Cl)cc3)ncn1CC2	183 nM	–	–	–	–	–	–
COc1cccc(-c2ncn3c2-c2cc(OC)c(OC)cc2CC3)c1	30 nM	136 nM	5540 nM	66 µL/min/1e6 cells	> 14 µL/min/1e6 cells	61 µL/min/1e6 cells	–
COc1cc2c(cc1OC)-c1c(-c3cccnc3)ncn1C(C)C2 (stereo unspecified)	12 nM	–	–	–	–	–	inhibition [3]: 97%
COc1cc2c(cc1OC)-c1c(-c3cnc(N4CCOCC4)s3)ncn1CC2	26 nM	177 nM	2470 nM	–	–	–	–
COc1cc2c(cc1OC)-c1c(-c3cnc(CN4CCOCC4)s3)ncn1CC2	6.6 nM	148 nM	4600 nM	–	–	–	–
COc1cc2c(cc1OC)-c1c(C3CCCCC3)ncn1CC2	199 nM	–	–	–	–	–	–
COc1cc2c(cc1OC)-c1c(-c3cccc(Br)c3)ncn1CC2	32 nM	1280 nM	10100 nM	66 µL/min/1e6 cells	> 14 µL/min/1e6 cells	61 µL/min/1e6 cells	–
COc1cc2c(cc1OC)-c1c(-c3cscn3)ncn1CC2	861 nM	–	–	–	–	–	–
COc1cc2c(cc1OC)-c1c(-c3ccncc3)ncn1CC2	101 nM	–	–	–	–	–	–
COc1cc2c(cc1OC)-c1c(-c3ccccc3)ncn1CC2	121 nM	–	–	–	–	–	–
COc1cc2c(cc1OC)-c1c(-c3cnc(C(=O)N4CCCOCC4)s3)ncn1CC2	1.5 nM	24 nM	269 nM	–	–	–	–
CCOc1cccc(-c2ncn3c2-c2cc(OC)c(OC)cc2CC3)c1	8 nM	277 nM	3760 nM	66 µL/min/1e6 cells	> 14 µL/min/1e6 cells	61 µL/min/1e6 cells	–
COc1cc2c(cc1OC)-c1c(-c3cnc(CN4CCCOCC4)s3)ncn1CC2	3.8 nM	224 nM	3770 nM	–	–	–	–

SMILES	Ki [2]	Ki [4]	Ki [5]	hepatocyte CLint [14]	hepatocyte CLint [15]	hepatocyte CLint [16]	further results
COc1cc2c(cc1OC)-c1c(-c3cccc(Cl)c3)ncn1CC2	33 nM	954 nM	6930 nM	66 µL/min/1e6 cells	> 14 µL/min/1e6 cells	61 µL/min/1e6 cells	–
COc1cc2c(cc1OC)-c1c(-c3cocn3)ncn1CC2	508 nM	–	–	–	–	–	–
COc1cc2c(cc1OC)-c1c(-c3cnc(C(=O)N(C)C(C)(C)C)s3)ncn1CC2	8.7 nM	149 nM	243 nM	59 µL/min/1e6 cells	66 µL/min/1e6 cells	49 µL/min/1e6 cells	Ki [6]: > 2000 nM; pKa [7]: 4; Ki (Phosphodiesterase 6): > 2000 nM; Ki [8]: > 2000 nM; Ki [10]: > 2000 nM; Ki (Phosphodiesterase 8): > 2000 nM; inhibition at 10 µM (hERG (KCNH2)): 40%; Ki (Phosphodiesterase 1): > 2000 nM; Ki [11]: > 2000 nM; Ki (Phosphodiesterase 4): > 2000 nM; solubility [13]: > 200 µM
COc1cc2c(cc1OC)-c1c(-c3cccnc3)ncn1CC2	29 nM	449 nM	–	38.7 µL/min/1e6 cells	1.7 µL/min/1e6 cells	11.8 µL/min/1e6 cells	Activity [17]: Non-toxic; Ki [6]: > 4270 nM; pKa [7]: 3.5; Ki (Phosphodiesterase 6): > 4274 nM; Ki [8]: > 4270 nM; Activity [18]: Non-toxic; Ki [10]: > 4270 nM; inhibition [1]: 45%; Activity (Rattus norvegicus [19]): Active; Ki (Phosphodiesterase 8): > 4274 nM; inhibition at 10 µM (hERG (KCNH2)): 24%; Ki (Phosphodiesterase 1): > 4274 nM; Ki [11]: > 4270 nM; efflux ratio [20]: 1.4; Ki (Phosphodiesterase 4): > 4274 nM; solubility [13]: > 200 µM
COc1cc2c(cc1OC)-c1c(-c3ccccc3OC)ncn1CC2	212 nM	–	–	–	–	–	–
COc1cc2c(cc1OC)-c1c(-c3cncs3)nc(C)n1CC2	20 nM	968 nM	6120 nM	65.5 µL/min/1e6 cells	7.5 µL/min/1e6 cells	9.2 µL/min/1e6 cells	Ki [6]: > 7100 nM; pKa [7]: 5; Ki (Phosphodiesterase 6): > 7100 nM; Ki [8]: > 7100 nM; Ki [10]: > 7100 nM; Ki (Phosphodiesterase 8): > 7100 nM; inhibition at 10 µM (hERG (KCNH2)): 10%; Ki (Phosphodiesterase 1): > 7100 nM; Ki [11]: > 7100 nM; Ki (Phosphodiesterase 4): > 7100 nM; solubility [13]: > 150 µM
COc1cc2c(cc1OC)-c1c(-c3ccccc3Cl)ncn1CC2	628 nM	–	–	–	–	–	–
COc1cc2c(cc1OC)-c1c(-c3cnco3)ncn1CC2	31 nM	1740 nM	11100 nM	67 µL/min/1e6 cells	25 µL/min/1e6 cells	–	–
COc1cc2c(cc1OC)-c1c(-c3cccnc3)nc(C)n1CC2	25 nM	727 nM	5980 nM	26.6 µL/min/1e6 cells	0.4 µL/min/1e6 cells	3.6 µL/min/1e6 cells	Ki [6]: > 7950 nM; pKa [7]: 4; Ki (Phosphodiesterase 6): > 7950 nM; Ki [8]: > 7950 nM; Ki [10]: > 7950 nM; Ki (Phosphodiesterase 8): > 7950 nM; inhibition at 10 µM (hERG (KCNH2)): 29%; Ki (Phosphodiesterase 1): > 7950 nM; Ki [11]: > 7950 nM; Ki (Phosphodiesterase 4): > 7950 nM; solubility [13]: > 200 µM
COc1cc2c(cc1OC)-c1c(-c3cnc(C(=O)NC4CCOCC4)s3)ncn1CC2	4.3 nM	828 nM	550 nM	22.7 µL/min/1e6 cells	1.4 µL/min/1e6 cells	5.7 µL/min/1e6 cells	–
COc1cc2c(cc1OC)-c1c(-c3cnc(CO)s3)ncn1CC2	26 nM	540 nM	4600 nM	–	–	–	–
COc1cc2c(cc1OC)-c1c(-c3cnc(C)s3)ncn1CC2	186 nM	–	–	–	–	–	–
COc1cc2c(cc1OC)-c1c(-c3cnc(C(=O)NCc4ccccc4)s3)ncn1CC2	40 nM	> 100000 nM	507 nM	–	–	–	–
COc1cc2c(cc1OC)-c1c(-c3cccc(N4CCOCC4)c3)ncn1CC2	6.4 nM	1470 nM	7500 nM	66 µL/min/1e6 cells	> 14 µL/min/1e6 cells	61 µL/min/1e6 cells	–
COc1cc2c(cc1OC)-c1c(-c3cncn3C)ncn1CC2	264 nM	–	–	–	–	–	–
COc1ccc(-c2ncn3c2-c2cc(OC)c(OC)cc2CC3)cc1	114 nM	–	–	–	–	–	–

Source: ChEMBL document CHEMBL2016496, “The SAR development of dihydroimidazoisoquinoline derivatives as phosphodiesterase 10A inhibitors for the treatment of schizophrenia” (Bioorg Med Chem Lett, 2012)
